Test results reported in ChEMBL document CHEMBL2086315, “Flabelliferins A and B, sesterterpenoids from the South Pacific sponge Carteriospongia flabellifera” (J Nat Prod, 2012).
Active and inactive are the calls of the source. The calls are words filed in the database; no cut-off is given here.

How the values were obtained:
KM12 [1] = experiment: Cytotoxicity against human KM12 cells after 2 days by XTT assay; assay type: functional, cell-based; settings: KM12, 48 h
In short: (§1)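 Test samples were supplied as DMSO solutions and applied to human colon tumour KM12 and COLO205 cells in a two-day in vitro XTT-based antiproliferative assay. Activity was expressed as IC50 (μM).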

COLO 205 [2] = experiment: Cytotoxicity against human COLO205 cells after 2 days by XTT assay; assay type: functional, cell-based; settings: COLO 205, 48 h; in short: as §1
KM12 [3] = experiment: Growth inhibition of human KM12 cells after 2 days by XTT assay; assay type: functional, cell-based; settings: KM12, 48 h; in short: as §1
COLO 205 [4] = experiment: Growth inhibition of human COLO205 cells after 2 days by XTT assay; assay type: functional, cell-based; settings: COLO 205, 48 h; in short: as §1
[5] = target: Endothelial PAS domain-containing protein 1 (Homo sapiens) (UniProt Q99814); experiment: Inhibition of HIF-2alpha expressed in 786O cells assessed as inhibition of VEGF expression by luciferase reporter gene assay; assay type: cell-based
Chain of Endothelial PAS domain-containing protein 1 (Homo sapiens) (Q99814 whole entry, the tested form may be a part): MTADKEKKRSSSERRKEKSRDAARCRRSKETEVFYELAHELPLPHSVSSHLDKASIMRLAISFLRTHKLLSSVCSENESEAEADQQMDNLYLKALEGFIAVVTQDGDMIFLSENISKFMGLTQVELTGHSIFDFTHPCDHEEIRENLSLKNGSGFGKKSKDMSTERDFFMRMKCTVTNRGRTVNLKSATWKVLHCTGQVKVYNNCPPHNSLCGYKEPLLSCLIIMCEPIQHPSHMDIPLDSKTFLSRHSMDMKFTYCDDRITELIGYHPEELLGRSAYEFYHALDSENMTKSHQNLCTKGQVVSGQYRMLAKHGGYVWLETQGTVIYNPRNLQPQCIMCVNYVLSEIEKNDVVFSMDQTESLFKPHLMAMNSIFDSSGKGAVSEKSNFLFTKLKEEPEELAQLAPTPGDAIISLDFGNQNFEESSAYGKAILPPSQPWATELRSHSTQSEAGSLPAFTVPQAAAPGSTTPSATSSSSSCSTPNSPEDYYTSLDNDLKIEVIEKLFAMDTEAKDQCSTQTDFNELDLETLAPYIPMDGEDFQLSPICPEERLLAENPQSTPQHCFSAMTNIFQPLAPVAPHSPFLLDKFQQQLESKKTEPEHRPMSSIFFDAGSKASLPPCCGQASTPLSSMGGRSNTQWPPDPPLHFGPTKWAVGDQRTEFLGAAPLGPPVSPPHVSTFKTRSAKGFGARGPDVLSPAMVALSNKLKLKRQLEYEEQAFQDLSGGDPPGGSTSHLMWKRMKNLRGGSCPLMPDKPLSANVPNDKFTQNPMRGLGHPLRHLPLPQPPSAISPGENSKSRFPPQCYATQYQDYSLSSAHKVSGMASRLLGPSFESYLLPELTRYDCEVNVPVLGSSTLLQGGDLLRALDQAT

IC50 (COLO 205 [4]) [µM]	inhibition [5]	SMILES	IC50 (KM12 [1]) [µM]	IC50 (COLO 205 [2]) [µM]	IC50 (KM12 [3]) [µM]
20	inactive	CC(=O)O[C@H]1C[C@H]2[C@@](C)(CC[C@H]3C(C)(C)CCC[C@]23C)[C@@H]2C[C@H](O)C(C(C)=O)=C[C@@]12C [FLABELLIFERIN B]	18	20	18
20	inactive	C=C1[C@@H](OC(C)=O)C[C@H]2[C@@](C)(CC[C@H]3C(C)(C)CCC[C@]23C)[C@@H]1C[C@H](O)[C@H](CCOC(C)=O)C(C)=O [FLABELLIFERIN A]	15	20	15
